Results pooled from the literature.
Protocols differ between the studies behind these lines.
Target: Serine/threonine-protein kinase SIK2 (SIK2, Homo sapiens, UniProt Q9H0K1)

The remaining activity of CC(C)(C)c1nc(-c2cccc(NS(=O)(=O)c3c(F)cccc3F)c2F)c(-c2ccnc(N)n2)s1 is reported as 98% (enzyme activity, inhibitor, radiometric; 1 µM).
With CNC(=O)Nc1ccc2c(c1)[C@@]1(CC2)OC(=O)N(CC(=O)N(Cc2ccc(F)cc2)[C@@H](C)C(F)(F)F)C1=O the remaining binding was 88% (cell-free assay, competition with immobilised ligand; 1 µM).
For Cc1sc(C(=O)NC2COC2)cc1-n1cc(NC(=O)Nc2c(F)cccc2Cl)cn1, the remaining activity was 89.8% (enzyme activity, inhibitor; 10 µM).
COc1cc2ncnc(Nc3ccc(Oc4ccccc4)cc3C)c2cc1OC has an inhibition of 3% (enzyme activity, inhibitor; 1 µM).
The remaining activity of COc1cc(Cl)c(C(=O)N[C@@H](CN[C@H]2CC[C@@H](N)CC2)Cc2ccc(C#N)cc2)cc1-c1ccc(CN[C@H](C)c2ccc(C)cc2)o1 is reported as 96% (enzyme activity, inhibitor; 1 µM).
COc1cc(Nc2cnc(C#N)c(O[C@H](C)CN(C)C)n2)ncc1-c1cnn(C)c1 has a remaining activity of 80% (enzyme activity, inhibitor, radiometric; 1 µM).
The remaining signal of N#CCCc1ccc2c(c1)-c1[nH]c3ccc([N+](=O)[O-])cc3c1CC(=O)N2 is reported as 44.2% (cell-free assay; 0.5 µM).
O=C(Nc1cccnn1)N1CCC(=Cc2cccc(Oc3ccc(C(F)(F)F)cn3)c2)CC1 gave a remaining binding of 100% (cell-free assay, competition with immobilised ligand; 1 µM).
CC/C(=N\NC(=O)NCc1cccc(O)c1)c1ccc(O)c(C)c1O has an inhibition of -5.5% (enzyme activity, inhibitor; 0.1 µM).
With COc1cc(/C=C/C(=O)CC(=O)/C=C/c2ccc(O)c(OC)c2)ccc1O the activity vs control was 83% (enzyme activity, inhibitor; 1 µM).
With O=C1CCc2cc(Nc3cc(OC4CCOCC4)c([N+](=O)[O-])cc3Cl)ccc2N1 the remaining binding was 100% (cell-free assay, competition with immobilised ligand; 1 µM).
FC(F)(F)Oc1cccc(-c2cnc3ccc(-c4ccncc4)nn23)c1 has an activity vs control of 68% (enzyme activity, inhibitor, radiometric; 1 µM).
With COc1cc(Nc2c(C#N)cnc3cc(OCCCN4CCN(C)CC4)c(OC)cc23)c(Cl)cc1Cl the remaining signal was 1.93% (cell-free assay; 0.5 µM).
Cc1nccc(COC(=O)N2C[C@@H]3[C@@H](CNC(=O)c4ccc5[nH]nnc5c4)[C@@H]3C2)n1 gave a remaining binding of 92% (cell-free assay, competition with immobilised ligand; 1 µM).
Cc1ccc(C(=O)Nc2ccc(CN3CCN(C)CC3)c(C(F)(F)F)c2)cc1C#Cc1cnc2cccnn12 gave a remaining activity of 67% (enzyme activity, inhibitor; 23.5 nM).
For COc1cc(-c2cc(-c3ccc(N4CCNCC4)cc3)cnc2N)cc(OC)c1OC, the inhibition was 82% (enzyme activity, inhibitor; 1 µM).
The remaining binding of CC(=O)C1=C(C)N(c2cccc(C(F)(F)F)c2)C(=O)N[C@@H]1c1ccc(C#N)nc1 is reported as 87.8% (cell-free assay, competition with immobilised ligand; 1 µM).
For O=C1Nc2ccc(Cl)cc2C1=Cc1cc(Cl)c(O)c(Cl)c1, the remaining signal was 95% (cell-free assay; 0.5 µM).
CCOc1cc(-c2nncn2C)ccc1Nc1ncc2cc(C)nc(NCC(C)(C)C)c2n1 has an inhibition of less than 15% (enzyme activity, inhibitor, FRET; 1 µM).
